Experimental data: ChEMBL document CHEMBL1687785, “ampG gene of Pseudomonas aeruginosa and its role in β-lactamase expression” (2010)
In brackets after ≈: the same amount, converted by molar mass.

Assays:
Pseudomonas aeruginosa [1] = test: Antimicrobial activity against Pseudomonas aeruginosa isolate 2 obtained from cystic fibrosis patients after 16 to 20 hrs by broth microdilution method; format: functional
How it was run: (§1)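 CLSI broth microdilution in Mueller-Hinton broth, serial 2-fold antibiotic dilutions. Inoculum about 10^4 cells per well, taken from starter cultures grown to OD600 0.5. MIC was the lowest antibiotic concentration preventing growth after 16 to 20 h at 37°C. Each MIC was determined in triplicate.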

Pseudomonas aeruginosa [2] = test: Antimicrobial activity against Pseudomonas aeruginosa isolate 7 obtained from cystic fibrosis patients after 16 to 20 hrs by broth microdilution method in presence of 120 uM carbonyl cyanide m-chlorophenyl-hydrazone; format: functional
How it was run: (§2)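 CLSI broth microdilution in Mueller-Hinton broth with serial antibiotic dilutions. CCCP was added from a 10 mM DMSO stock to 120 μM final, then the bacterial culture was added as inoculum (about 10^4 cells from OD600 0.5 starter cultures). MIC was the lowest concentration preventing growth after 16 to 20 h at 37°C, run in triplicate.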

Pseudomonas aeruginosa [3] = test: Antimicrobial activity against Pseudomonas aeruginosa isolate 1 obtained from cystic fibrosis patients after 16 to 20 hrs by broth microdilution method in presence of 120 uM carbonyl cyanide m-chlorophenyl-hydrazone; format: functional
How it was run: (§3)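 CLSI broth microdilution in Mueller-Hinton broth with CCCP added from a 10 mM DMSO stock to 120 μM final, alongside 2-fold serial antibiotic dilutions. Inoculum from starter cultures grown to OD600 0.5. MIC is the lowest concentration preventing growth after 16-20 h at 37°C. Triplicate.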

Pseudomonas aeruginosa [4] = test: Antimicrobial activity against Pseudomonas aeruginosa isolate 5 obtained from cystic fibrosis patients after 16 to 20 hrs by broth microdilution method in presence of 120 uM carbonyl cyanide m-chlorophenyl-hydrazone; format: functional; how it was run: as §2
Pseudomonas aeruginosa [5] = test: Antimicrobial activity against Pseudomonas aeruginosa isolate 8 obtained from cystic fibrosis patients after 16 to 20 hrs by broth microdilution method; format: functional; how it was run: as §1
Pseudomonas aeruginosa [6] = test: Antimicrobial activity against Pseudomonas aeruginosa isolate 13 obtained from cystic fibrosis patients after 16 to 20 hrs by broth microdilution method in presence of 120 uM carbonyl cyanide m-chlorophenyl-hydrazone; format: functional; how it was run: as §3
Pseudomonas aeruginosa [7] = test: Antimicrobial activity against Pseudomonas aeruginosa isolate 16 obtained from cystic fibrosis patients after 16 to 20 hrs by broth microdilution method; format: functional
How it was run: (§4)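 CLSI broth microdilution: 2-fold serial antibiotic dilutions in Mueller-Hinton broth, inoculated with about 10^4 cells per 100 μl from starter cultures grown to OD600 0.5. MIC is the lowest concentration preventing growth after 16-20 h at 37°C. Triplicate.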

Pseudomonas aeruginosa [8] = test: Antimicrobial activity against Pseudomonas aeruginosa isolate 2 obtained from cystic fibrosis patients after 16 to 20 hrs by broth microdilution method in presence of 120 uM carbonyl cyanide m-chlorophenyl-hydrazone; format: functional; how it was run: as §2
Pseudomonas aeruginosa [9] = test: Antimicrobial activity against Pseudomonas aeruginosa isolate 7 obtained from cystic fibrosis patients after 16 to 20 hrs by broth microdilution method; format: functional; how it was run: as §1
Pseudomonas aeruginosa [10] = test: Antimicrobial activity against Pseudomonas aeruginosa isolate 5 obtained from cystic fibrosis patients after 16 to 20 hrs by broth microdilution method; format: functional; how it was run: as §1
Pseudomonas aeruginosa [11] = test: Antimicrobial activity against Pseudomonas aeruginosa isolate 9 obtained from cystic fibrosis patients after 16 to 20 hrs by broth microdilution method in presence of 120 uM carbonyl cyanide m-chlorophenyl-hydrazone; format: functional; how it was run: as §2
Pseudomonas aeruginosa [12] = test: Antimicrobial activity against Pseudomonas aeruginosa isolate 18 obtained from cystic fibrosis patients after 16 to 20 hrs by broth microdilution method; format: functional; how it was run: as §1
Pseudomonas aeruginosa [13] = test: Antimicrobial activity against Pseudomonas aeruginosa isolate 11 obtained from cystic fibrosis patients after 16 to 20 hrs by broth microdilution method in presence of 120 uM carbonyl cyanide m-chlorophenyl-hydrazone; format: functional; how it was run: as §3
Pseudomonas aeruginosa [14] = test: Antimicrobial activity against Pseudomonas aeruginosa isolate 8 obtained from cystic fibrosis patients after 16 to 20 hrs by broth microdilution method in presence of 120 uM carbonyl cyanide m-chlorophenyl-hydrazone; format: functional; how it was run: as §2
Pseudomonas aeruginosa [15] = test: Antimicrobial activity against Pseudomonas aeruginosa isolate 1 obtained from cystic fibrosis patients after 16 to 20 hrs by broth microdilution method; format: functional; how it was run: as §4
Pseudomonas aeruginosa [16] = test: Antimicrobial activity against Pseudomonas aeruginosa isolate 6 obtained from cystic fibrosis patients after 16 to 20 hrs by broth microdilution method in presence of 120 uM carbonyl cyanide m-chlorophenyl-hydrazone; format: functional; how it was run: as §2
Pseudomonas aeruginosa [17] = test: Antimicrobial activity against Pseudomonas aeruginosa isolate 17 obtained from cystic fibrosis patients after 16 to 20 hrs by broth microdilution method in presence of 120 uM carbonyl cyanide m-chlorophenyl-hydrazone; format: functional; how it was run: as §2
Pseudomonas aeruginosa [18] = test: Antimicrobial activity against Pseudomonas aeruginosa isolate 3 obtained from cystic fibrosis patients after 16 to 20 hrs by broth microdilution method in presence of 120 uM carbonyl cyanide m-chlorophenyl-hydrazone; format: functional; how it was run: as §2
Pseudomonas aeruginosa [19] = test: Antimicrobial activity against Pseudomonas aeruginosa isolate 10 obtained from cystic fibrosis patients after 16 to 20 hrs by broth microdilution method in presence of 120 uM carbonyl cyanide m-chlorophenyl-hydrazone; format: functional; how it was run: as §3
Pseudomonas aeruginosa [20] = test: Antimicrobial activity against Pseudomonas aeruginosa isolate 4 obtained from cystic fibrosis patients after 16 to 20 hrs by broth microdilution method; format: functional; how it was run: as §1
Pseudomonas aeruginosa [21] = test: Antimicrobial activity against Pseudomonas aeruginosa isolate 10 obtained from cystic fibrosis patients after 16 to 20 hrs by broth microdilution method; format: functional; how it was run: as §4
Pseudomonas aeruginosa [22] = test: Antimicrobial activity against Pseudomonas aeruginosa isolate 13 obtained from cystic fibrosis patients after 16 to 20 hrs by broth microdilution method; format: functional; how it was run: as §4
Pseudomonas aeruginosa [23] = test: Antimicrobial activity against Pseudomonas aeruginosa isolate 15 obtained from cystic fibrosis patients after 16 to 20 hrs by broth microdilution method in presence of 120 uM carbonyl cyanide m-chlorophenyl-hydrazone; format: functional; how it was run: as §3
Pseudomonas aeruginosa [24] = test: Antimicrobial activity against Pseudomonas aeruginosa isolate 12 obtained from cystic fibrosis patients after 16 to 20 hrs by broth microdilution method in presence of 120 uM carbonyl cyanide m-chlorophenyl-hydrazone; format: functional; how it was run: as §3
Pseudomonas aeruginosa [25] = test: Antimicrobial activity against Pseudomonas aeruginosa isolate 18 obtained from cystic fibrosis patients after 16 to 20 hrs by broth microdilution method in presence of 120 uM carbonyl cyanide m-chlorophenyl-hydrazone; format: functional; how it was run: as §2
Pseudomonas aeruginosa [26] = test: Antimicrobial activity against Pseudomonas aeruginosa isolate 4 obtained from cystic fibrosis patients after 16 to 20 hrs by broth microdilution method in presence of 120 uM carbonyl cyanide m-chlorophenyl-hydrazone; format: functional; how it was run: as §2
Pseudomonas aeruginosa [27] = test: Antimicrobial activity against Pseudomonas aeruginosa isolate 15 obtained from cystic fibrosis patients after 16 to 20 hrs by broth microdilution method; format: functional; how it was run: as §4
Pseudomonas aeruginosa [28] = test: Antimicrobial activity against Pseudomonas aeruginosa isolate 9 obtained from cystic fibrosis patients after 16 to 20 hrs by broth microdilution method; format: functional; how it was run: as §1
Pseudomonas aeruginosa [29] = test: Antimicrobial activity against Pseudomonas aeruginosa isolate 11 obtained from cystic fibrosis patients after 16 to 20 hrs by broth microdilution method; format: functional; how it was run: as §4
Pseudomonas aeruginosa [30] = test: Antimicrobial activity against Pseudomonas aeruginosa isolate 14 obtained from cystic fibrosis patients after 16 to 20 hrs by broth microdilution method; format: functional; how it was run: as §4
Pseudomonas aeruginosa [31] = test: Antimicrobial activity against Pseudomonas aeruginosa isolate 6 obtained from cystic fibrosis patients after 16 to 20 hrs by broth microdilution method; format: functional; how it was run: as §1
Pseudomonas aeruginosa [32] = test: Antimicrobial activity against Pseudomonas aeruginosa isolate 14 obtained from cystic fibrosis patients after 16 to 20 hrs by broth microdilution method in presence of 120 uM carbonyl cyanide m-chlorophenyl-hydrazone; format: functional; how it was run: as §3
Pseudomonas aeruginosa [33] = test: Antimicrobial activity against Pseudomonas aeruginosa isolate 17 obtained from cystic fibrosis patients after 16 to 20 hrs by broth microdilution method; format: functional; how it was run: as §1
Pseudomonas aeruginosa [34] = test: Antimicrobial activity against Pseudomonas aeruginosa isolate 3 obtained from cystic fibrosis patients after 16 to 20 hrs by broth microdilution method; format: functional; how it was run: as §1
Pseudomonas aeruginosa [35] = test: Antimicrobial activity against Pseudomonas aeruginosa isolate 12 obtained from cystic fibrosis patients after 16 to 20 hrs by broth microdilution method; format: functional; how it was run: as §4
Pseudomonas aeruginosa [36] = test: Antimicrobial activity against Pseudomonas aeruginosa isolate 16 obtained from cystic fibrosis patients after 16 to 20 hrs by broth microdilution method in presence of 120 uM carbonyl cyanide m-chlorophenyl-hydrazone; format: functional; how it was run: as §3
[37] = target: Beta-lactamase (Pseudomonas aeruginosa (strain ATCC 15692 / PAO1 / 1C / PRS 101 / LMG12228)) (UniProt P24735); test: Inhibition of ampD, ampDh2 and ampDh3 deficient Pseudomonas aeruginosa PAO1 AmpC assessed as nitrocefin hydrolyzed per mg of protein at 120 uM by UV spectrophotometry
How it was run: (§5)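 Cells cultured with or without 120 μM CCCP; crude extracts made by sonication; β-lactamase measured by UV spectrophotometry with 100 μM nitrocefin substrate at 30°C; specific activity as nmol nitrocefin hydrolyzed per min per mg protein (BCA, BSA standard); triplicate, averaged.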

[38] = target: Beta-lactamase (Pseudomonas aeruginosa (strain ATCC 15692 / PAO1 / 1C / PRS 101 / LMG12228)) (UniProt P24735); test: Inhibition of ampD, ampDh2, ampDh3 and ampG deficient Pseudomonas aeruginosa PAO1 AmpC harboring pZY0901 conferring resistance to gentamycin assessed as nitrocefin hydrolyzed per mg of protein at 120 uM by UV spectrophotometry; how it was run: as §5
[39] = target: Beta-lactamase (Pseudomonas aeruginosa (strain ATCC 15692 / PAO1 / 1C / PRS 101 / LMG12228)) (UniProt P24735); test: Inhibition of ampD, ampDh2, ampDh3 and ampG deficient Pseudomonas aeruginosa PAO1 AmpC assessed as nitrocefin hydrolyzed per mg of protein at 120 uM by UV spectrophotometry; how it was run: as §5

Chain of Beta-lactamase (Pseudomonas aeruginosa (strain ATCC 15692 / PAO1 / 1C / PRS 101 / LMG12228)) (P24735 27-397 limits assumed): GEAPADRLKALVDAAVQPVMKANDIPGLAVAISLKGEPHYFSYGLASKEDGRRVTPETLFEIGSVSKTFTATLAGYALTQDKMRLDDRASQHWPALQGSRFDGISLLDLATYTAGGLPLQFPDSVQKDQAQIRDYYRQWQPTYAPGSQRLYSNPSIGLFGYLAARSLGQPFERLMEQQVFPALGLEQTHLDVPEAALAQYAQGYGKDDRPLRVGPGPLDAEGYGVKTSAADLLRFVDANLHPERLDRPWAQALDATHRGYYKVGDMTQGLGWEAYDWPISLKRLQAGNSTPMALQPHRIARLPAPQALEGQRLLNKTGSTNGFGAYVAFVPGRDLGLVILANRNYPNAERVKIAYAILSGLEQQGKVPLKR

Compound | MIC (Pseudomonas aeruginosa [1]) [µg/mL] | MIC (Pseudomonas aeruginosa [2]) [µg/mL] | MIC (Pseudomonas aeruginosa [3]) [µg/mL] | MIC (Pseudomonas aeruginosa [4]) [µg/mL] | MIC (Pseudomonas aeruginosa [5]) [µg/mL] | MIC (Pseudomonas aeruginosa [6]) [µg/mL] | MIC (Pseudomonas aeruginosa [7]) [µg/mL] | MIC (Pseudomonas aeruginosa [8]) [µg/mL] | MIC (Pseudomonas aeruginosa [9]) [µg/mL] | MIC (Pseudomonas aeruginosa [10]) [µg/mL] | MIC (Pseudomonas aeruginosa [11]) [µg/mL] | MIC (Pseudomonas aeruginosa [12]) [µg/mL] | MIC (Pseudomonas aeruginosa [13]) [µg/mL] | MIC (Pseudomonas aeruginosa [14]) [µg/mL] | MIC (Pseudomonas aeruginosa [15]) [µg/mL] | MIC (Pseudomonas aeruginosa [16]) [µg/mL] | MIC (Pseudomonas aeruginosa [17]) [µg/mL] | MIC (Pseudomonas aeruginosa [18]) [µg/mL] | MIC (Pseudomonas aeruginosa [19]) [µg/mL] | MIC (Pseudomonas aeruginosa [20]) [µg/mL] | other results
CN(C)[C@@H]1C(O)=C(C(N)=O)C(=O)[C@@]2(O)C(O)=C3C(=O)c4c(O)cccc4[C@@](C)(O)[C@H]3C[C@@H]12 [TETRACYCLINE] | 8 (≈ 18 µM) | 8 | 8 | 8 | 16 (≈ 36 µM) | 8 | 8 (≈ 18 µM) | 8 | 8 (≈ 18 µM) | 8 (≈ 18 µM) | 8 | 16 (≈ 36 µM) | 8 | 8 | 8 (≈ 18 µM) | 8 | 8 | 8 | 8 | 8 (≈ 18 µM) | MIC (Pseudomonas aeruginosa [21]): 8 µg/mL (≈ 18 µM); MIC (Pseudomonas aeruginosa [22]): 8 µg/mL (≈ 18 µM); MIC (Pseudomonas aeruginosa [23]): 8 µg/mL; MIC (Pseudomonas aeruginosa [24]): 8 µg/mL; MIC (Pseudomonas aeruginosa [25]): 8 µg/mL; MIC (Pseudomonas aeruginosa [26]): 8 µg/mL; MIC (Pseudomonas aeruginosa [27]): 8 µg/mL (≈ 18 µM); MIC (Pseudomonas aeruginosa [28]): 8 µg/mL (≈ 18 µM); MIC (Pseudomonas aeruginosa [29]): 8 µg/mL (≈ 18 µM); MIC (Pseudomonas aeruginosa [30]): 8 µg/mL (≈ 18 µM); MIC (Pseudomonas aeruginosa [31]): 8 µg/mL (≈ 18 µM); MIC (Pseudomonas aeruginosa [32]): 8 µg/mL; MIC (Pseudomonas aeruginosa [33]): 8 µg/mL (≈ 18 µM); MIC (Pseudomonas aeruginosa [34]): 8 µg/mL (≈ 18 µM); MIC (Pseudomonas aeruginosa [35]): 8 µg/mL (≈ 18 µM); MIC (Pseudomonas aeruginosa [36]): 8 µg/mL
O=C(N[C@H](CO)[C@H](O)c1ccc([N+](=O)[O-])cc1)C(Cl)Cl [CHLORAMPHENICOL] | 256 (≈ 792 µM) | 8 | 64 | 32 | 32 (≈ 99 µM) | 8 | 8 (≈ 24.8 µM) | 256 | 8 (≈ 24.8 µM) | 32 (≈ 99 µM) | 16 | 32 (≈ 99 µM) | 32 | 32 | 256 (≈ 792 µM) | 8 | 8 | 64 | 8 | 32 (≈ 99 µM) | MIC (Pseudomonas aeruginosa [21]): 32 µg/mL (≈ 99 µM); MIC (Pseudomonas aeruginosa [22]): 32 µg/mL (≈ 99 µM); MIC (Pseudomonas aeruginosa [23]): 8 µg/mL; MIC (Pseudomonas aeruginosa [24]): 8 µg/mL; MIC (Pseudomonas aeruginosa [25]): 32 µg/mL; MIC (Pseudomonas aeruginosa [26]): 32 µg/mL; MIC (Pseudomonas aeruginosa [27]): 8 µg/mL (≈ 24.8 µM); MIC (Pseudomonas aeruginosa [28]): 16 µg/mL (≈ 49.5 µM); MIC (Pseudomonas aeruginosa [29]): 32 µg/mL (≈ 99 µM); MIC (Pseudomonas aeruginosa [30]): 16 µg/mL (≈ 49.5 µM); MIC (Pseudomonas aeruginosa [31]): 8 µg/mL (≈ 24.8 µM); MIC (Pseudomonas aeruginosa [32]): 8 µg/mL; MIC (Pseudomonas aeruginosa [33]): 8 µg/mL (≈ 24.8 µM); MIC (Pseudomonas aeruginosa [34]): 256 µg/mL (≈ 792 µM); MIC (Pseudomonas aeruginosa [35]): 8 µg/mL (≈ 24.8 µM); MIC (Pseudomonas aeruginosa [36]): 8 µg/mL
N#CC(C#N)=NNc1cccc(Cl)c1 | – | – | – | – | – | – | – | – | – | – | – | – | – | – | – | – | – | – | – | – | Activity [37]: 1220 nmol/min; Activity [38]: 2800 nmol/min; Activity [39]: 3 nmol/min
